Data taken from publication PMC2156157 (The Journal of Cell Biology, 1999).

Key:
Type in all cases: cell-based, human
[1] = test system: apical membrane of airway epithelial cells; settings: 16HBE14o− cells on transwell filters 7–10 d after confluence, confocal
Method in brief: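 Samples were 16HBE14o− filters (7–10 d post-confluence) or primary nasal cultures (air-liquid interface, 40–50 d). Fixation was 4% paraformaldehyde, 5–20 min, room temperature. Blocking used milk/BSA/Triton (16HBE14o−) or 10–20% goat serum (primary). Primary antisera ran 4–12 h: ezrin 1:300, ZO-1 1:200, EBP50 1:500 or 1:200, YAP65 1:300 or 1:200. Primary cultures also got 70 nM FITC-phalloidin. Texas red/FITC secondaries, XZ confocal imaging.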

EBP50 = experiment: coimmunoprecipitation with EBP50 antisera from 16HBE14o− lysates; settings: 16HBE14o− lysates (wild type or stably expressing GFP chimera), immunoblot
Method in brief: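 16HBE14o− cells were wild type or stable lines expressing GFP-YAP65 or GFP-YAP65 lacking the last four residues (G418 400 µg/ml; ≥2 clones). Cells were lysed in RIPA. Rabbit anti-EBP50, preimmune serum or normal rabbit IgG (2 µg) was prebound to protein A beads. Lysate (~300 µg or ~200 µg) was incubated for 4–12 h at 4°C. Beads washed three times in RIPA; 10% SDS-PAGE; immunoblot with anti-YAP65 or anti-ezrin (1:1,000); 10–20% input.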

c-Yes = settings: 16HBE14o− on transwell filters, mouse anti–c-Yes (1:100), XZ confocal
Method in brief: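 16HBE14o− clones stably expressing GFP-YAP65 chimeras were selected with G418 and screened by fluorescence and anti-GFP blot. Cells were grown to confluence on transwell filters and fixed in 4% paraformaldehyde. After blocking (milk/BSA/0.1% Triton X-100, 3 h), they were stained with mouse anti-c-Yes (1:100) and fluorescent secondary antiserum, then scanned in XZ by confocal microscopy. At least two independent clones per line were analysed.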

Molecule	localization of endogenous protein [1]	presence in EBP50 immunoprecipitates (EBP50)	c-Yes distribution in cells stably overexpressing the chimera (c-Yes)
EBP50: ERM-binding phosphoprotein 50 kD; two PDZ domains (protein, left off: GST, end not stated, kept) MSADAAAGAPLPRLCCLEKGPNGYGFHLHGEKGKLGQYIRLVEPGSPAEKAGLLAGDRLVEVNGENVEKETHQQVVSRIRAALNAVRLLVVDPETDEQLQKLGVQVREELLRAQEAPGQAEPPAAAEVQGAGNENEPREADKSHPEQRELRPRLCTMKKGPSGYGFNLHSDKSKPGQFIRSVDPDSPAEASGLRAQDRIVEVNGVCMEGKQHGDVVSAIRAGGDETKLLVVDRETDEFFKKCRVIPSQEHLNGPLPVPFTNGEIQKENSREALAEAALESPRPALVRSASSDTSEELNSQDSPPKQDSTAPSSTSSSDPILDFNISLAMAKERAHQKRSSKRAPQMDWSKKNELFSNL	preferentially accumulated at the apical membrane	–	–
GFP-YAP65: GFP fused in-frame with YAP65 (protein, left off: GFP, end not stated, kept) MDPGQQPPPQPAPQGQGQPPSQPPQGQGPPSGPGQPAPAATQAAPQAPPAGHQIVHVRGDSETDLEALFNAVMNPKTANVPQTVPMRLRKLPDSFFKPPEPKSHSRQASTDAGTAGALTPQHVRAHSSPASLQLGAVSPGTLTPTGVVSGPAATPTAQHLRQSSFEIPDDVPLPAGWEMAKTSSGQRYFLNHIDQTTTWQDPRKAMLSQMNVTAPTSPPVQQNMMNSASAMNQRISQSAPVKQPPPLAPQSPQGGVMGGSNSNQQQQMRLQQLQMEKERLRLKQQELLRQVRPQELALRSQLPTLEQDGGTQNPVSSPGMSQELRTMTTNSSDPFLNSGTYHSRDESTDSGLSMSSYSVPRTPDDFLNSVDEMDTGDTINQSTLPSQQNRFPDYLEAIPGTNVDLGTLEGDGMNIEGEELMPSLQEALSSDILNDMESVLAATKLDKESFLTWL	–	present in EBP50 immunoprecipitates	c-Yes was accumulated at the apical membrane
